Most compounds without a hit are left out; they make up all but 2.8% or so of the library.
AI-2 QS modul = Vibrio harveyi AI-2 quorum sensing modulation; Vibrio harveyi JMH597 AI-2 luminescence/OD600 ratio, 9 h; hits give low values; strain lacks LuxN and CqsS sensors; 0 = neutral-control median; activity change, % at 7.5 µM; 0.4% of 300,000 active; in the data active = activity change below about -75%, passing the limit was not always enough; inconclusive = no clear call, values can overlap the other calls;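 note: luminescence divided by OD600 gain over 9 h not by final OD600 alone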
UBC13 inh = human UBC13 polyubiquitination inhibition | inhibition, % at 20 µM | P61088 | 0.47% of 330,000 active | UBC13 polyubiquitin chain formation, TR-FRET; in the data active = inhibition above about 45%, passing the limit was not always enough; inconclusive = no clear call, values can overlap the other calls
Target sequence (P61088 whole entry, looked up): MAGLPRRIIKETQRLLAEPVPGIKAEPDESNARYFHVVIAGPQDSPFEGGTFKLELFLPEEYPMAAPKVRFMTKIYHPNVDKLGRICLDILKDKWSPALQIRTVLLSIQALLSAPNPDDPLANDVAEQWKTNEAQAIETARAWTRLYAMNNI
PP1 inh = PP1-alpha (human) inhibition in PP5 counter-screen. P62136. purified PP1alpha, OMFP fluorescence. inhibition, % at 6.7 µM. 0.9% of 320,000 active. AID 2235;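 active = inhibition above the mean inhibition of all tested compounds plus 3 SD, computed separately for each screening campaign, cut at about 15% in these data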
Target sequence (P62136 whole entry, looked up): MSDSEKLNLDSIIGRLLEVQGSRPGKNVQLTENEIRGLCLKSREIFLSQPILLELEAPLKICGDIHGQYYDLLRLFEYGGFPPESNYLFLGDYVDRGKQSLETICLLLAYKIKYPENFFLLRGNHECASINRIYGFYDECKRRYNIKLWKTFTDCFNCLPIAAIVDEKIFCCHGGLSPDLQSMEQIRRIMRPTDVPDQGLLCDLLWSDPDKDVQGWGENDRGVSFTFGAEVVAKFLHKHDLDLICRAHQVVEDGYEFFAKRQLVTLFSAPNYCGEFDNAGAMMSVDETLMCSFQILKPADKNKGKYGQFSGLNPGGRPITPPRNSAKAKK
p-CIP stab down = p/CIP protein destabilization; Q05BA5; F442A p/CIP-EGFP cells, EGFP fluorescence, 16 h; decrease of EGFP signal, % at 10 µM; 0.01% of 290,000 active;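 active = EGFP signal decrease of at least 30% at 10 µM or well 3 SD below plate mean, unless failing retest; inactive = the rest, including hits failing retest or dose response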
T cruzi repl = blocks replication of Trypanosoma cruzi; T. cruzi beta-gal in NIH3T3, luminescence, 90 h; 1.4% of 300,000 active; inhibition, % (concentration not given with the values);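 active = mean inhibition across valid replicates above about 55%, limit read from the data; inconclusive = mean below that limit but half or more replicates reach it; inactive = mean below it, under half of replicates reach it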;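 note: signal also drops with host cell toxicity which is not excluded here; 0% = plate median of DMSO wells and 100% = zero luminescence signal; higher percent means less beta-gal luminescence so fewer parasites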
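Incubation – ≥90 h infection period, 3 h prior cell attachment · System – NIH/3T3 fibroblasts plus reporter T. cruzi · Doses – compound pinned at 50 nL/well, DMSO · Read-out basis – percent inhibition of parasite-derived β-gal signal · Signal – luminescent β-galactosidase signal after 60 min lysis · Also added – 5000 T. cruzi trypomastigotes/well · Medium – Low-serum DMEM with 2% FBS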
JMH597 growth = retest: blocks Vibrio harveyi JMH597 growth | growth inhibition, % at 7.5 µM | shares compounds with AI-2 QS modul | AID 2726 | OD600 absorbance, 9 h; lacks LuxN and CqsS sensors | 1% of 750 active;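 active = every replicate shows growth inhibition above 50%; inconclusive = at least half, but not all, replicates pass that cutoff; inactive = fewer than half of replicates pass it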
BB721 lum counter = retest counter-screen: luminescence loss in constitutive-on quorum sensing strain BB721 | inhibition, % at 7.5 µM | Vibrio harveyi BB721 luminescence, 9 h | shares compounds with AI-2 QS modul | 95% of 750 active;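 active = inhibition above about 80% in every replicate, not just on average, limit read from the data; inconclusive = at least half of replicates past the limit, but not all; inactive = fewer than half of replicates past the limit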
BB721 growth = retest: blocks Vibrio harveyi BB721 growth | shares compounds with AI-2 QS modul | OD600 absorbance, 9 h | growth inhibition, % at 7.5 µM | 3% of 750 active;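 active = every replicate shows growth inhibition above 50%; inconclusive = at least half but not all replicates above 50% inhibition; inactive = under half of replicates above 50% inhibition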
AI-2 QS JMH597 = Vibrio harveyi AI-2 signaling luminescence modulation – JMH597 strain, confirmation; shares compounds with AI-2 QS modul; Vibrio harveyi JMH597 AI-2 quorum sensing luminescence, 9 h; luxN and CqsS knockout, AI-2 only; 97% of 750 active; inhibition, % at 7.5 µM;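 active = every replicate shows more than 75% inhibition of signal versus neutral control wells; inconclusive = half to three quarters of replicates exceed 75% inhibition; inactive = fewer than half of replicates exceed 75% inhibition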
The depositor's hits bear a star.

`Cc1cc(NS(=O)(=O)c2ccc(NC(=O)CCc3ccccc3)cc2)no1` gave AI-2 QS modul -91*, UBC13 inh 0, PP1 inh 6, p-CIP stab down -7, T cruzi repl -12, JMH597 growth 21, BB721 lum counter 95*, BB721 growth 17 and AI-2 QS JMH597 97*.
`Cn1c(=O)c(C(=O)CN2CCCc3ccccc32)c(N)n(Cc2ccccc2)c1=O` gave AI-2 QS modul 14, UBC13 inh 10, PP1 inh 3, p-CIP stab down -1 and T cruzi repl 52.
For Fc1ccccc1Cc1noc(CN2CCCC(CN3CCOCC3)C2)n1 (stereo unspecified) the results were AI-2 QS modul 4, UBC13 inh -6, PP1 inh -5, p-CIP stab down -4 and T cruzi repl 4.
For O=C(Nc1ccc(Nc2ccccc2)cc1)c1ccccc1F the results were AI-2 QS modul -86*, UBC13 inh -7, PP1 inh 2, p-CIP stab down -6, T cruzi repl -3, JMH597 growth 38, BB721 lum counter 94*, BB721 growth 20 and AI-2 QS JMH597 94*.
`O=C(NCc1ccccc1)c1cc(-c2cccc(O)c2)on1` gave AI-2 QS modul -82*, UBC13 inh 2, PP1 inh -2, p-CIP stab down -17, T cruzi repl -6, JMH597 growth -15, BB721 lum counter 88*, BB721 growth -14 and AI-2 QS JMH597 92*.
Screening NS(=O)(=O)c1cccc(NC(=O)Cn2cnc3ccccc3c2=O)c1 returned AI-2 QS modul -85*, UBC13 inh -3, PP1 inh 0, p-CIP stab down -7, T cruzi repl -6, JMH597 growth 18, BB721 lum counter 93*, BB721 growth -3 and AI-2 QS JMH597 95*.
`COc1nc(-c2ccccc2)ccc1-c1noc(-c2ccccc2)n1` gave AI-2 QS modul 20, UBC13 inh 15, PP1 inh 0, p-CIP stab down 2 and T cruzi repl -4.
Screening O=S(=O)(c1ccccc1)c1ccc(NCc2ccco2)cc1 returned AI-2 QS modul -94*, UBC13 inh 3, PP1 inh -1, p-CIP stab down 7, T cruzi repl -4, JMH597 growth 7, BB721 lum counter 52, BB721 growth -38 and AI-2 QS JMH597 98*.
COc1ccc(-c2csc(N=C(N)N)n2)cc1 was read as AI-2 QS modul -3, UBC13 inh 12, PP1 inh 4, p-CIP stab down 5 and T cruzi repl 1.
C=CCOc1cccc(C2C(C(=O)c3ccc(C)o3)=C(O)C(=O)N2Cc2ccncc2)c1 (stereo unspecified) was read as AI-2 QS modul 4, UBC13 inh -21, PP1 inh 6, p-CIP stab down -7 and T cruzi repl 8.
For Fc1ccc(Oc2cnns2)cc1 the results were AI-2 QS modul 16, UBC13 inh 0, PP1 inh -5, p-CIP stab down 4 and T cruzi repl -13.
COC(=O)c1ccc(Oc2ccc(C(C)(C)C)cc2)c([N+](=O)[O-])c1 was read as AI-2 QS modul inconclusive, UBC13 inh 2, PP1 inh -3, p-CIP stab down -2, T cruzi repl 10, JMH597 growth 32, BB721 lum counter 84*, BB721 growth inconclusive and AI-2 QS JMH597 91*.
`COc1cc2c(cc1OC)CN(C(=O)c1ccc([N+](=O)[O-])o1)CC2` gave AI-2 QS modul 25, UBC13 inh -4, PP1 inh -1, p-CIP stab down -6 and T cruzi repl 50.
`Cc1ccc(CSc2nnc(-c3cccnc3)o2)cc1` gave AI-2 QS modul -96*, UBC13 inh -15, PP1 inh -3, p-CIP stab down -5, T cruzi repl -3, JMH597 growth 26, BB721 lum counter 99*, BB721 growth 9 and AI-2 QS JMH597 99*.
`Fc1ccc(CSc2nnc(-c3cccnc3)o2)cc1` gave AI-2 QS modul -93*, UBC13 inh 4, PP1 inh -5, p-CIP stab down -8, T cruzi repl -5, JMH597 growth 19, BB721 lum counter 98*, BB721 growth 5 and AI-2 QS JMH597 99*.
`O=C(NNc1nc(-c2ccc(Br)cc2)cs1)c1ccco1` gave AI-2 QS modul -85*, UBC13 inh -9, PP1 inh 0, p-CIP stab down 8, T cruzi repl 10, JMH597 growth 63*, BB721 lum counter 95*, BB721 growth 69* and AI-2 QS JMH597 97*.
Screening O=C(Cc1cccc2ccccc12)NN1C(=O)CSC1=S returned AI-2 QS modul -3, UBC13 inh -4, PP1 inh -5, p-CIP stab down -3 and T cruzi repl -5.
`Cc1cccn(Cc2c(Cl)cccc2Cl)c1=O` gave AI-2 QS modul 30, UBC13 inh 5, PP1 inh 2 and T cruzi repl -13.
For CCOc1ccc(NS(=O)(=O)c2ccc(N)cc2)cc1 the results were AI-2 QS modul inconclusive, UBC13 inh 4, PP1 inh -2, p-CIP stab down 7, T cruzi repl -1, JMH597 growth 34, BB721 lum counter 99*, BB721 growth 2 and AI-2 QS JMH597 100*.
`CC(=O)c1cccc(NC(=O)COC(=O)c2ccccc2C)c1` gave AI-2 QS modul -90*, UBC13 inh -1, PP1 inh 2, p-CIP stab down 0, T cruzi repl -14, JMH597 growth 4, BB721 lum counter 98*, BB721 growth -8 and AI-2 QS JMH597 99*.
`CC(C)CCNC(=O)NC(=O)COc1ncnc2sccc12` gave AI-2 QS modul -81*, UBC13 inh 3, PP1 inh -7, p-CIP stab down -10, T cruzi repl 8, JMH597 growth -6, BB721 lum counter 96*, BB721 growth 5 and AI-2 QS JMH597 97*.
CCN1/C(=C/c2ccc3cc(C)ccc3[n+]2CC)Sc2cc(C)ccc21 was read as p-CIP stab down -725.
For COC(=O)c1cc(OC)c(OC)cc1NC(=O)c1ccc(Br)o1 the results were AI-2 QS modul inconclusive, UBC13 inh 11, PP1 inh -5, T cruzi repl -12, JMH597 growth -18, BB721 lum counter -2, BB721 growth -19 and AI-2 QS JMH597 1.
O=C(CN1C(=O)c2ccccc2C1=O)Nc1cccnc1 was read as AI-2 QS modul -82*, UBC13 inh 1, PP1 inh -1, p-CIP stab down 5, T cruzi repl -4, JMH597 growth 1, BB721 lum counter 93*, BB721 growth -17 and AI-2 QS JMH597 94*.
O=[N+]([O-])c1ccc(/C=N/Nc2nc(-c3ccccc3)c3cc(Br)ccc3n2)o1 was read as AI-2 QS modul 35, UBC13 inh -61, PP1 inh -3, p-CIP stab down -1 and T cruzi repl inconclusive.
Screening CCOC(=O)[C@H]1[C@H]2COc3ccc(Cl)cc3[C@@H]2N2C(=O)CN(Cc3ccco3)C(=O)[C@@]12C returned UBC13 inh -13 and PP1 inh 0.
